Assays:
FM3A = assay: Cytotoxicity in mouse FM3A cells after 48 hrs; assay type: functional, cell-based
In short: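 FM3A cells (1 × 10⁴) cultured in ES medium with or without various compound concentrations at 37 °C for 48 h. Cells counted with 0.05% Trypan blue. IC50 as mean ± SD of triplicate determinations.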

[1] = molecular target: Glutamate NMDA receptor; GRIN1/GRIN2B (Homo sapiens, UniProt Q05586+Q13224); assay: Antagonist activity at recombinant NR1/NR2B receptor expressed in Xenopus laevis oocytes; assay type: functional, cell-based, Oocyte
In short: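 Xenopus oocytes injected with NR1 plus NR2B cRNAs at 1:5 (0.1–4 ng NR1 plus 0.5–20 ng NR2). Two-electrode voltage clamp at −70 mV. Receptors activated by superfused glycine and glutamate (10 µM). IC50 from concentration–inhibition curves using five or six concentrations. Means ± SEM of four oocytes.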

[2] = molecular target: Glutamate NMDA receptor; GRIN1/GRIN2A (Homo sapiens, UniProt Q05586+Q12879); assay: Antagonist activity at recombinant NR1/NR2A receptor expressed in Xenopus laevis oocytes; assay type: functional, cell-based, Oocyte
In short: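 Two-electrode voltage clamp of oocytes injected with NR1 plus NR2A cRNA at 1:5 (0.1–4 ng NR1 plus 0.5–20 ng NR2), held at -70 mV. Receptors activated by superfused glycine and glutamate (10 µM). IC50 from concentration–inhibition curves over five or six concentrations; means ± SEM of four oocytes.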

Sequence of Glutamate NMDA receptor; GRIN1/GRIN2A (Q12879 whole entry, other chains not shown, the tested form may be a part): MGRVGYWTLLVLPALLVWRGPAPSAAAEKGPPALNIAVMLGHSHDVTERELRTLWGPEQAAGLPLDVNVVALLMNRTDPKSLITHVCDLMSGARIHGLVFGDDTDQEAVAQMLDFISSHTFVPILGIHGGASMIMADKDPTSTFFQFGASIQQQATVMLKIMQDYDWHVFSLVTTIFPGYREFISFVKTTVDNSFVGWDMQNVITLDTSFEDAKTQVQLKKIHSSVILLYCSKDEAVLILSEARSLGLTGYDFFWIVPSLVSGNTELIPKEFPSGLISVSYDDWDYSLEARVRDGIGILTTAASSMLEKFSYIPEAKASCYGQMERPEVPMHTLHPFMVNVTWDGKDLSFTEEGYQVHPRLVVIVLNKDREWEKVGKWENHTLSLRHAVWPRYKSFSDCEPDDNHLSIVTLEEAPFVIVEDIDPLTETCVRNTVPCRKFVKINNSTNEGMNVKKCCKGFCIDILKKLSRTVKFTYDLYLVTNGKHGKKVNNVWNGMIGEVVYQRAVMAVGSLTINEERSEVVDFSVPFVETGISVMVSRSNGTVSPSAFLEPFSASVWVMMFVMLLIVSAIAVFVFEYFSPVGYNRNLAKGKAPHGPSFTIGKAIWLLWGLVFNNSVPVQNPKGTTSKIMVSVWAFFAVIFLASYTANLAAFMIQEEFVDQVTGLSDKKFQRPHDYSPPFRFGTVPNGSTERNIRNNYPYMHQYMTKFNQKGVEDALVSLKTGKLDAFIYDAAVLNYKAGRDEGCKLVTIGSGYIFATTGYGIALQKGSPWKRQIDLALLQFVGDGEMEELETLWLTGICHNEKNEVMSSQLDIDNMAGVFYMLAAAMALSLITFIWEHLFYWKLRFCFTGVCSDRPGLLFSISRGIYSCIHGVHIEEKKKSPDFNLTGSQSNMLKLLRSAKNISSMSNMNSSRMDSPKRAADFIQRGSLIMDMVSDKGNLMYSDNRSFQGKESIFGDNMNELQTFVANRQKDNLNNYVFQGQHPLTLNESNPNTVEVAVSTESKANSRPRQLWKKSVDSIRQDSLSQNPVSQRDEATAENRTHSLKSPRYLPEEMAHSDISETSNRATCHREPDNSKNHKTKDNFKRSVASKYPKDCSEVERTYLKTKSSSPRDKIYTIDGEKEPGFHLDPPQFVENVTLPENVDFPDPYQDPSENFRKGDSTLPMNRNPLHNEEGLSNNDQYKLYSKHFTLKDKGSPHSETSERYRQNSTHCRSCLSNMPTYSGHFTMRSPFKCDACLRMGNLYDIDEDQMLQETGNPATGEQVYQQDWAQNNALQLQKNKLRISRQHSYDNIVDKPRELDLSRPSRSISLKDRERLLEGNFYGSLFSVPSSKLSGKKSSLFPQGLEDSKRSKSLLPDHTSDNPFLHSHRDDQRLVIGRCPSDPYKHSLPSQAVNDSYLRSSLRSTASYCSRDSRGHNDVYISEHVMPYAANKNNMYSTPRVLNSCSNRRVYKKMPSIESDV
Sequence of Glutamate NMDA receptor; GRIN1/GRIN2B (Q13224 whole entry, other chains not shown, the tested form may be a part): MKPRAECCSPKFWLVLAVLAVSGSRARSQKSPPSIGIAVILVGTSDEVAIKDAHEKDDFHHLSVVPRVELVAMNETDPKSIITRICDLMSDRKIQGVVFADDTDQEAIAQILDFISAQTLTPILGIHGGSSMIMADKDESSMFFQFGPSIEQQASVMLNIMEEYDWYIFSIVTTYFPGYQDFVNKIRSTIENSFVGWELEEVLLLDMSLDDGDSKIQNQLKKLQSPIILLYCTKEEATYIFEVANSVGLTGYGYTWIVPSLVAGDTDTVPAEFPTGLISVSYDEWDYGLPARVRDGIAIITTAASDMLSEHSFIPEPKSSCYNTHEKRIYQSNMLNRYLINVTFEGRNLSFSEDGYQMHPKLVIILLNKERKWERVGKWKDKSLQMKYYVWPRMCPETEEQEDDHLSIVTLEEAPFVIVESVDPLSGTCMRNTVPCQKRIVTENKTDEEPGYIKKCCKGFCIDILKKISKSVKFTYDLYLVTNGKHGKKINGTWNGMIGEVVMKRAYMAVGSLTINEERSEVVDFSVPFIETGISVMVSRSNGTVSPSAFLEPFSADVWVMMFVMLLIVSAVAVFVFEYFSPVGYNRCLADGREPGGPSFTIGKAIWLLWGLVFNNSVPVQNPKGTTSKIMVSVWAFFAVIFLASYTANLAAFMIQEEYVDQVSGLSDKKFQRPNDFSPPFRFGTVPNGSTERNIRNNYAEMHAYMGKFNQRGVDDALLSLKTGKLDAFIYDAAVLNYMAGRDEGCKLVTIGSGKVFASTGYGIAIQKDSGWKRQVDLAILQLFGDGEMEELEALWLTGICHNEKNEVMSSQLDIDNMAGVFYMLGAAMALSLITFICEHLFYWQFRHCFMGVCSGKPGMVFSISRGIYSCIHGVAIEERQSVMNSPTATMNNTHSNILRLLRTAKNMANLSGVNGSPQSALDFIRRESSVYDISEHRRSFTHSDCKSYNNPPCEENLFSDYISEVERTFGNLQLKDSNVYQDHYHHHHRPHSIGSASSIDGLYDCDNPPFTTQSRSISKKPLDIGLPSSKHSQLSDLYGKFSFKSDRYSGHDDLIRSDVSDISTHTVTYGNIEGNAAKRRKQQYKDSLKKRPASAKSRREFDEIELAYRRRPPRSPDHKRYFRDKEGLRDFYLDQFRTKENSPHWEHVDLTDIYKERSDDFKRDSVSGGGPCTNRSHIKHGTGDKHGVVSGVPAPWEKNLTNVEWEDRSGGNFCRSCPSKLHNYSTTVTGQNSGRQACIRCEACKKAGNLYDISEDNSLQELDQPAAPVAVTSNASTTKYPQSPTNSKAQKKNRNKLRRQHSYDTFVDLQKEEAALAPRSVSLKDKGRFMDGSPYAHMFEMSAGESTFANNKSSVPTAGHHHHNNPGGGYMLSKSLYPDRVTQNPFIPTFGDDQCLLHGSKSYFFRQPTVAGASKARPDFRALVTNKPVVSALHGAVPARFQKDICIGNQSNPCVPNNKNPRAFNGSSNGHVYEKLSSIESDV

Q: How did the IC50 (FM3A) turn out when NCCCCNCCCCNCCCCNC(=O)N1c2ccccc2CCc2ccccc21 was run?
A: 133 µM

Q: And the IC50 [1]?
A: 0.142 µM

Q: NCCCCNCCCNCCCCNC(=O)N1c2ccccc2CCc2ccccc21 was tested. Which IC50 (FM3A) did it give?
A: 169 µM

Q: What about the IC50 [2] of the same compound?
A: 0.117 µM

Q: And the IC50 [1]?
A: 0.27 µM

Q: Which IC50 (FM3A) does the source give for NCCCNCCCCNCCCNC(=O)n1c2ccccc2c2ccccc21 here?
A: 31.3 µM

Q: And the IC50 [2]?
A: 0.145 µM

Q: And the IC50 [1]?
A: 0.083 µM

Q: How did the IC50 (FM3A) turn out when NCCCNCCCCNCCCNC(=O)c1ccc2c(c1)C(=O)c1ccccc1C2=O was run?
A: 14.9 µM

Q: What about the IC50 [2] of the same compound?
A: 0.392 µM

Q: And the IC50 [1]?
A: 0.491 µM

Q: Which IC50 (FM3A) does the source give for NCCCCNCCCNCCCCNC(=O)n1c2ccccc2c2ccccc21 here?
A: 42.3 µM

Q: What about the IC50 [2] of the same compound?
A: 0.211 µM

Q: What about the IC50 [1] of the same compound?
A: 0.189 µM

Q: Which results are given for NCCCCNCCCCNCCCCNC(=O)N1c2ccccc2C=Cc2ccccc21?
A: IC50 (FM3A): 132 µM; IC50 [1]: 0.293 µM

Q: With NCCCCNCCCCNCCCCNC(=O)N1c2ccccc2Sc2ccccc21 as the compound, how does the IC50 (FM3A) read?
A: 40.4 µM

Q: And the IC50 [2]?
A: 0.127 µM

Q: What about the IC50 [1] of the same compound?
A: 0.108 µM

Q: With CC12CC3CC(C)(C1)CC(N)(C3)C2 [MEMANTINE] as the compound, how does the IC50 (FM3A) read?
A: 147 µM

Q: Which IC50 (FM3A) does the source give for NCCCNCCCCNCCCNC(=O)N1c2ccccc2CCc2ccccc21 here?
A: 102 µM

Q: And the IC50 [2]?
A: 0.958 µM

Q: And the IC50 [1]?
A: 0.442 µM

Q: NCCCCNCCCCNCCCCNC(=O)n1c2ccccc2c2ccccc21 was tested. Which IC50 (FM3A) did it give?
A: 84.2 µM

Q: What about the IC50 [2] of the same compound?
A: 0.111 µM

Q: What about the IC50 [1] of the same compound?
A: 0.166 µM

Q: NCCCNCCCCNCCCNC(=O)N1c2ccccc2Sc2ccccc21 was tested. Which IC50 (FM3A) did it give?
A: 57.1 µM

Q: What about the IC50 [2] of the same compound?
A: 0.215 µM

Q: What about the IC50 [1] of the same compound?
A: 0.348 µM

Q: NCCCCNCCCNCCCCNC(=O)N1c2ccccc2Sc2ccccc21 was tested. Which IC50 (FM3A) did it give?
A: 32.5 µM

Q: And the IC50 [2]?
A: 0.078 µM

Q: What about the IC50 [1] of the same compound?
A: 0.108 µM

Q: Which results are given for NCCCNCCCCNCCCNC(=O)N1c2ccccc2C=Cc2ccccc21?
A: IC50 (FM3A): 97.6 µM; IC50 [2]: 0.203 µM; IC50 [1]: 0.199 µM

Q: What does the source list for NCCCCNCCCNCCCCNC(=O)N1c2ccccc2C=Cc2ccccc21?
A: IC50 (FM3A): 115 µM; IC50 [2]: 0.198 µM; IC50 [1]: 0.335 µM

Reference: ChEMBL document CHEMBL1146243, “Design, synthesis, and biological evaluation of tricyclic heterocycle-tetraamine conjugates as potent NMDA channel blockers” (Bioorg Med Chem Lett, 2007)
